High-throughput results: PubChem, Broad Institute
Shown are actives, neighbours in structure and some others; about 5.9% of the full set was active somewhere.
T cruzi growth-1: T. cruzi intracellular proliferation inhibitors, primary screen, cell-based, beta-gal Tulahuen parasites, NIH3T3 host, luminescence; actives 5.9% (n = 77,000); inhibition, % at 8.34 µM; AID 624255, 2012; T. cruzi beta-gal in NIH3T3, GalScreen luminescence, 90 h;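 active means mean inhibition above about 93%, with at least 55% of replicates each passing it, limit read from the data, passing the limit was not always enough; inconclusive means only one of those two conditions holds; inactive means neither condition holds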
Pf Dd2 inh: P. falciparum Dd2 growth inhibitors, primary screen, SYBR Green fluorescence, single dose replicates; 72 h; active compounds read low; AID 1159554, 2015; activity change, % at 10 µM; actives 2.3% (n = 94,000); in the data active means activity change below about -80%; inconclusive means no clear call, values can overlap the other calls
IDH1 mut inh: inhibitors of IDH1 R132H reductase, primary screen, biochemical, plate reader, single point; Isocitrate dehydrogenase [NADP] cytoplasmic (Homo sapiens), O75874; diaphorase/resazurin fluorescence, 60 min; inhibition, % at 10 µM; actives 0.18% (n = 70,000); AID 624101, 2012; in the data active means inhibition above about 34%; inconclusive means no clear call, values can overlap the other calls; inactive means below about 11%
Target sequence (O75874 whole entry R132H): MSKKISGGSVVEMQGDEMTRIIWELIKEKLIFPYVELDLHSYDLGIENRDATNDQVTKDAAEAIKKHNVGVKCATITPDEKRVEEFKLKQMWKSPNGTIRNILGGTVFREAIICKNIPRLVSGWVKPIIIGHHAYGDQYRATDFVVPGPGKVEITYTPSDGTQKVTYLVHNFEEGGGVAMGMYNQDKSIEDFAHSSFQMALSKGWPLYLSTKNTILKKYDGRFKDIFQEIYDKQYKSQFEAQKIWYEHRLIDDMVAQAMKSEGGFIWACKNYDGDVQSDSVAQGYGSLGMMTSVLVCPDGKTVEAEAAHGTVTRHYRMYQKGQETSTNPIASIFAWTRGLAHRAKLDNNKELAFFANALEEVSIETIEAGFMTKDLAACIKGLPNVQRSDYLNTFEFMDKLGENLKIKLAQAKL
GASC1 inh: inhibitors of GASC-1 (KDM4C) histone demethylase, primary screen, biochemical, single concentration HTS | inhibition, % at 12.5 µM | Lysine-specific demethylase 4C (Homo sapiens), Q9H3R0 | GST-KDM4C 2-372, H3K9me3 peptide, LANCE TR-FRET | actives 0.15% (n = 96,000);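 active means mean replicate inhibition above about 25%, with at least 55% of replicates also reaching it, limit read from the data, passing the limit was not always enough; inconclusive means only one of those two conditions met; inactive means neither condition met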
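Material: GST-tagged GASC-1 (JMJD2C) catalytic fragment, aa 2-372 / Quantity: enzyme final amount 10 nM / Medium: HEPES buffer, pH 7.5, plus ascorbate / Doses: one test concentration per compound / Incubation: 30 min reaction, 60 min detection, RT / Measured by: LANCE TR-FRET / Read-out: inhibition from TR-FRET ratio decrease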
T cruzi growth-2: T. cruzi intracellular proliferation inhibitors, confirmation, cell-based, NIH3T3 host, beta-gal parasite, luminescence, cherry-pick; shares compounds with T cruzi growth-1; T. cruzi beta-gal in NIH3T3, GalScreen luminescence, 90 h; inhibition, % at 8.35 µM; actives 72% (n = 5,600); AID 651739, 2012;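 active means mean replicate inhibition above about 95% and at least 55% of replicates individually reaching it, limit read from the data; inconclusive means only one of the two criteria is met; inactive means neither criterion is met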
T cruzi growth-3: inhibitors of intracellular T. cruzi replication, confirmation, NIH3T3 host cells, beta-gal parasites, cherry-pick, set 2. shares compounds with T cruzi growth-1. T. cruzi beta-gal in NIH3T3, GalScreen luminescence, 90 h. inhibition, % at 2.09 µM. actives 21% (n = 5,600). AID 651740, 2012;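 active means mean inhibition above about 95%, with at least 55% of replicates also reaching it, limit read from the data; inconclusive means meets just one of the two conditions; inactive means meets neither condition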
3T3 cytotox: cytotoxicity in mouse NIH/3T3 fibroblasts, confirmation, cytotoxicity control for T. cruzi proliferation inhibitor project, cell-based, cherry-pick, single point | cytotoxicity (signal decrease), % at 8.35 µM | actives 14% (n = 5,600) | shares compounds with T cruzi growth-1 | NIH/3T3 viability, CellTiter-Glo ATP luminescence, 90 h;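 active means mean signal decrease across replicates above about 35% based on untreated-well scatter, with enough replicates individually passing, limit read from the data; inconclusive means no rule stated though some were filed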
NIH3T3 tox 2: NIH/3T3 fibroblast cytotoxicity, confirmation, cytotoxicity control, cell-based, cherry-pick, single point, set 2 | inhibition, % at 24.9 µM | NIH/3T3 viability, CellTiter-Glo ATP luminescence, 90 h | shares compounds with T cruzi growth-1 | actives 56% (n = 5,600) | AID 651744, 2012;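 active means mean loss of cell viability signal at or above a set limit, and enough replicates individually reaching it; inconclusive means meets only the mean limit or only the replicate share; inactive means meets neither condition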
Hits are given with their value; - = inactive; ? = inconclusive; . = not tested or not shown.

SMILES	T cruzi growth-1	Pf Dd2 inh	IDH1 mut inh	GASC1 inh	T cruzi growth-2	T cruzi growth-3	3T3 cytotox	NIH3T3 tox 2
O=C(CSc1nnnn1C1CCCCC1)Nc1ccccc1[N+](=O)[O-]	.	.	-	.	.	.	.	.
CCC(C)C(O)C(C)(O)/C=C/C1=CC2=CC(=O)C(C)(O)C(O)C2CO1 (stereo not drawn)	.	.	-	.	.	.	.	.
O=C(CSc1nnc(-c2cccnc2)n1-c1ccccc1)Nc1cc(C(F)(F)F)ccc1Cl	.	.	-	.	.	.	.	.
N#C[C@H]1[C@@H](c2ccc(-c3ccccc3F)cc2)[C@@H](CO)N1C(=O)C1CC1	104.0	-	-	-	106.7	-	-	?
COc1ccccc1NC(=O)NCCc1ccncc1	.	.	-	.	.	.	.	.
C[C@@H]1CCCCO[C@H](CN(C)S(=O)(=O)c2ccc(F)cc2)[C@@H](C)CN([C@@H](C)CO)C(=O)c2cc(NS(=O)(=O)c3ccc(F)cc3)ccc2O1	111	-	-	-	103	-	-	-
CC(C)CC#Cc1ccc2c(c1)O[C@@H](CN(C)C(=O)c1cccc(F)c1)[C@@H](C)CN([C@H](C)CO)S2(=O)=O	119.8	-	-	-	98.7	-	-	105.9
C[C@H](CO)N1C[C@H](C)[C@H](CN(C)Cc2ccc(C(=O)Nc3ccccc3N)cc2)Oc2c(NC(=O)c3ccncc3)cccc2C1=O	?	-	-	-	105	-	-	?
O=C(Nc1cc(Cl)cc(Cl)c1)N[C@H]1CC[C@H](CCNS(=O)(=O)c2cccc(F)c2)O[C@@H]1CO	112	-	-	-	108	-	-	97
COc1ccc(-c2ccc([C@@H]3[C@H](C#N)N(C(=O)C4CC4)[C@H]3CO)cc2)cc1	-	-	.	-	.	.	.	.
CC(C)NC(=O)N(C)C[C@H]1Oc2cc(C#Cc3ccc(F)cc3)ccc2S(=O)(=O)N([C@@H](C)CO)C[C@@H]1C	-	-	-	-	.	.	.	.
C[C@H]1CN([C@@H](C)CO)C(=O)c2cccc(NC(=O)Nc3ccc(C(F)(F)F)cc3)c2O[C@@H]1CN(C)Cc1ccc(Oc2ccccc2)cc1	127	-	-	-	96	-	-	105
COc1ccccc1C#Cc1ccc([C@@H]2[C@@H](CO)N3CCCCN(C(=O)C4CCC4)C[C@H]23)cc1	-	-	.	-	.	.	.	.
COc1ccc(-c2ccc([C@H]3[C@H](C#N)N(C(=O)C4CCCC4)[C@H]3CO)cc2)cc1	100	-	.	-	-	-	-	-
C[C@H](CO)N1C[C@H](C)[C@H](CN(C)Cc2cccc(C(F)(F)F)c2)Oc2ncc(C#Cc3ccc(F)cc3)cc2C1=O	.	-	.	-	.	.	.	.
COC(=O)c1c(NC(=O)CSc2ccccn2)sc2c1CCC2	.	.	-	.	.	.	.	.
C/C=C/c1ccc2c(c1)O[C@H](CN(C)Cc1ccccc1)[C@@H](C)CN([C@H](C)CO)S2(=O)=O	-	-	-	-	.	.	.	.
CC(C)(C)[S@@](=O)N1Cc2cc(C(=O)NC3CCC3)nc(-c3cccc(Br)c3)c2[C@H]1CCO	.	-	.	-	.	.	.	.
OC[C@@H]1[C@H](c2ccc(C#CC3(O)CCCC3)cc2)[C@@H]2CN(Cc3cncnc3)CCCCN12	?	-	.	-	97.8	-	-	-
COc1ccccc1NC(=O)N[C@@H]1CC[C@H](CCn2cc(C3(O)CCCC3)nn2)O[C@@H]1CO	109.5	-	-	-	-	-	-	-
CC(C)CC#Cc1cnc2c(c1)C(=O)N([C@@H](C)CO)C[C@@H](C)[C@@H](CN(C)Cc1cccc(F)c1)O2	99.3	-	-	-	106.2	-	-	44.8
CC1C=NC(S(=O)(=O)N2CC[C@@H]3[C@@H](CO)N(C)c4ccc(-c5cccc(F)c5)cc4[C@@H]32)=N1 (stereo partly drawn)	103	-	.	-	104	-	-	-
COc1cccc(S(=O)(=O)N2CCCCN3[C@H](CO)[C@@H](c4ccc(-c5cncnc5)cc4)[C@H]3C2)c1	-	-	.	-	.	.	.	.
COc1ccccc1-c1ccc2c(c1)[C@H]1[C@H](CCN1C(=O)C1CCOCC1)[C@@H](CO)N2	99.8	-	.	-	106.3	-	-	-
CO[C@H]1CN(C)C(=O)c2cc(NC(=O)NC(C)C)ccc2OC[C@@H](C)N(Cc2ccccn2)C[C@@H]1C	-	-	-	-	.	.	.	.
SMILES	T cruzi growth-1	Pf Dd2 inh	IDH1 mut inh	GASC1 inh	T cruzi growth-2	T cruzi growth-3	3T3 cytotox	NIH3T3 tox 2
COCC#Cc1ccc2c(c1)O[C@H](CN(C)CC1CCCC1)[C@@H](C)CN([C@H](C)CO)S2(=O)=O	?	-	-	-	99	-	-	50
C[C@H]1CCCCO[C@H](CN(C)Cc2ccncc2)[C@@H](C)CN([C@@H](C)CO)C(=O)c2cc(NC(=O)CCCN(C)C)ccc2O1	99	-	-	-	-	-	-	-
Cc1cc(C)nc(SC(C)C(=O)Nc2cccc3ccccc23)n1 (stereo not drawn)	.	.	-	.	.	.	.	.
CCOC(=O)c1c(NC(=S)Nc2cnccn2)sc(C)c1-c1ccccc1	.	.	-	.	.	.	.	.
Cc1ccc(S(=O)(=O)N2CC[C@@H]3[C@@H](CO)Nc4ccc(C#Cc5ccccc5F)cc4[C@@H]32)cc1	102.3	-	.	-	97.3	101.6	-	-
OC[C@H]1[C@H](c2ccc(C#Cc3ccccc3)cc2)[C@H]2CN(Cc3cncnc3)CCCCN21	104	-	.	-	107	-	-	103
O=C(CN1CCOCC1)N1CC[C@@H]2[C@@H](CO)Nc3ccc(-c4ccccc4F)cc3[C@@H]21	-	-	.	-	.	.	.	.
COc1cccc(-c2ccc(C#N)c(SCC(=O)Nc3ccccc3Br)n2)c1	.	.	-	.	.	.	.	.
C/C=C/c1ccc([C@@H]2[C@H]3CN(S(=O)(=O)c4ccc(OC)cc4)CCCCN3[C@H]2CO)cc1	?	-	.	-	103	-	-	68
CC(C)(C)c1csc(-c2sccc2CS(=O)(=O)c2ccc(Cl)cc2)n1	.	.	-	.	.	.	.	.
CCOC(=O)c1ccc(NC(=O)CSc2nc3sc4c(c3c(=O)[nH]2)CCCC4)cc1	.	.	-	.	.	.	.	.
